From PubChem BioAssay
NPY2 pot ag = potentiators or agonists of human neuropeptide Y receptor Y2 | 0.45% of 220,000 active | AID 1359 | activation, % at 3.6 µM | cells expressing NPY-Y2, potentiator/agonist read-out | P49146; in the data active = activation above about 27%;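 also: cells stimulated with NPY near EC25 plus isoproterenol at EC100; 0% = vehicle plus submaximal agonist and 100% = vehicle plus saturating agonist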
S1P4 agonist = agonists of human S1P4 receptor | S1P4-expressing cell line, agonist reporter assay | O95977 | AID 1509 | activation, % at 4.98 µM | 0.35% of 220,000 active; in the data active = activation above about 11%;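 also: 0% = DMSO vehicle and 100% = reference agonist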
Target sequence (O95977 whole entry, looked up): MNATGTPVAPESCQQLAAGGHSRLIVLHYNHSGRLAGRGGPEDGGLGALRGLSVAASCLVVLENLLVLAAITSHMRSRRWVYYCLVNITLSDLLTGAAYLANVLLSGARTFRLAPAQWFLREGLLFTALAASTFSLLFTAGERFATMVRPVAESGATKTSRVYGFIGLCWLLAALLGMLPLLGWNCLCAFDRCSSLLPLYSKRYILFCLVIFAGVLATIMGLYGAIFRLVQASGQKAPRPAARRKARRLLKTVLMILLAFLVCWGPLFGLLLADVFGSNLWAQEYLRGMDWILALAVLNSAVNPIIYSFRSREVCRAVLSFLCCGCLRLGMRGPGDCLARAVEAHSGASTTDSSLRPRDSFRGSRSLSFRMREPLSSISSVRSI
NPY-Y1 antag = antagonists of human neuropeptide Y receptor Y1 | P25929 | HEK293-CNG Y1 cells, membrane potential fluorescence; NPY at EC95, then isoproterenol | inhibition, % at 3.6 µM | 1% of 200,000 active;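 active = inhibition above the campaign mean inhibition of all tested compounds plus 3 SD, cut at about 20% in these data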;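 also: 0% = DMSO wells given NPY plus isoproterenol and 100% = isoproterenol alone without NPY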
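Material: HEK293 cells co-expressing NPY Y1 receptor and cyclic-nucleotide gated channel. Timing: compound incubation 1 h at room temperature, readout 45 min post-stimulation. Signal: fluorescence, membrane potential probe.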
NPY-Y2 antag = NPY-Y2 (human) receptor antagonism; inhibition, % at 2.7 µM; AID 793; P49146; NPY-Y2 expressing cells, antagonist mode; 0.99% of 140,000 active; in the data active = inhibition above about 17%;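 also: 0% = vehicle with agonist challenge and 100% = reference antagonist with challenge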
S1P4 antagonist = blocks the human S1P4 receptor; S1P4-expressing cells, antagonist mode, reporter read-out; O95977; 0.26% of 220,000 active; inhibition, % at 4.98 µM; in the data active = inhibition above about 29%;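 also: 0% = wells stimulated with agonist and 100% = vehicle wells without agonist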
NPY-Y1 PAM-ag = potentiates or activates human NPY-Y1 receptor; 0.37% of 220,000 active; P25929; AID 1304; NPY-Y1 expressing cells, potentiator/agonist activation; activation, % at 3.6 µM; in the data active = activation above about 33%, passing the limit was not always enough;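 also: cells stimulated with NPY at EC10 then isoproterenol at EC100; 0% = low agonist plus stimulus and 100% = saturating agonist plus stimulus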
S1P4 antag conf = confirmation of human S1P4 receptor antagonists; shares compounds with S1P4 antagonist; S1P4-expressing cell line, antagonist mode, reporter read-out; inhibition, % at 4.98 µM; 71% of 520 active; AID 1524; in the data active = inhibition above about 30%
S1P1 antagonist = human S1P1 antagonism as S1P4 antagonist counter-screen | inhibition, % at 4.98 µM | shares compounds with S1P4 antagonist | AID 1564 | cell-based S1P1 antagonist counterscreen, inhibition | 37% of 520 active; in the data active = inhibition above about 40%;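 also: receptor stimulated with S1P near its EC80; 0% = agonist stimulated wells and 100% = vehicle only wells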
* hit, by the source's call; · = not tested or not shown. Compounds with a hit are over-represented: about 2.4% of the library has one in this group of screens.

SMILES	NPY2 pot ag	S1P4 agonist	NPY-Y1 antag	NPY-Y2 antag	S1P4 antagonist	NPY-Y1 PAM-ag	S1P4 antag conf	S1P1 antagonist
Cc1ccccc1OCCC(=O)OCC(=O)Nc1cc(S(=O)(=O)N2CCOCC2)ccc1Cl	5	0	2	·	0	15	·	·
CCOC(=O)C(C)(C)NS(=O)(=O)c1ccc(Cl)c([N+](=O)[O-])c1	22	-3	1	-3	26	37	·	·
CCN(CC)C(=O)CN(C#N)c1nc(Cl)nc(N(C)C)n1	4	-2	0	·	42*	1	50*	39
CCC/C(O)=C1\C(=O)CCCC1=NCCc1c(C)[nH]c2ccccc12	2	1	·	·	0	0	·	·
O=C1Nc2ccccc2/C1=C/C(=O)c1cccs1	12	0	-3	2	38*	-1	64*	47*
Cn1c(SCC(=O)Nc2ccc3nc(SCC(=O)N4CCCC4)sc3c2)nnc1-c1ccc(N)cc1	-5	-2	6	0	7	-24	·	·
NC(=O)Cn1c(-c2nonc2N)nc2ccccc21	-15	-1	-3	·	-2	5	·	·
O=C(OCn1ncc(Br)c(Br)c1=O)c1ccccc1Cl	-1	-1	2	0	48*	-25	115*	29
COc1ccc(C2c3ccc(O)cc3Oc3ncn4nc(-c5ccco5)nc4c32)cc1OC (configuration not stated)	-7	1	·	·	-9	-10	·	·
Cc1cc(NCCCn2ccnc2)n2nc(C)c(-c3ccccc3)c2n1	13	0	-4	3	9	-8	·	·
CC(C)Cn1c([N+](=O)[O-])nc2c1c(=O)[nH]c(=O)n2C	11	-1	·	·	29*	-13	24	16
O=[N+]([O-])c1ccc(N=Nc2c(Cl)cc(O)cc2Cl)cc1	65*	1	·	·	31*	67*	67*	18
Cc1cccc(OCC(=O)Nc2nnn(C)n2)c1C	3	0	-5	-2	-12	-29	·	·
CCNc1nc(NC(C)(C)C)nc(N2CCCCC2)n1	30*	-1	-3	·	44*	50*	92*	21
CC1(C(=O)NCc2ccc(F)cc2)Oc2ccccc2NC1=O (configuration not stated)	11	0	-3	·	8	-6	·	·
COCCCNC(=O)/C=C1\Sc2ccccc2N(Cc2ccccc2F)C1=O	22	0	0	·	66*	26	0	13
Cc1cc(C)cc(OCc2nc3ncc(Br)cc3[nH]2)c1	7	1	-1	4	-8	10	·	·
CCOC(=O)c1c(NC(=O)OC)sc(C(=O)N(C)C)c1C	11	2	0	1	44*	1	-1	-3
O=C(Nc1ccc(S(=O)(=O)N2CCOCC2)cc1)c1ccc([N+](=O)[O-])o1	-18	1	·	·	68*	2	85*	36
O=C(NCCc1ccccc1)c1n[nH]c2ccccc12	-1	1	1	·	-18	7	·	·
O=C(NC(Cc1ccccc1)C(=O)O)/C(=C/c1ccccc1)NC(=O)c1ccccc1 (configuration not stated)	8	1	3	1	45*	-16	16	2
Cc1cc(NC(=O)c2cc(-c3ccc(C)s3)nc3ccccc23)no1	-28	0	4	6	-4	-18	·	·
CNC1=C([N+](=O)[O-])CC([N+](=O)[O-])=C(N2CCNCC2)N1C	-14	0	6	·	35*	3	-1	2
CCOc1ccc(CNCCNC(=O)c2nonc2N)cc1	-2	0	2	·	-12	-8	·	·
Cc1cc2c(=O)oc(-c3ccc(Br)cc3)nc2s1	1	0	·	·	9	13	·	·
SMILES	NPY2 pot ag	S1P4 agonist	NPY-Y1 antag	NPY-Y2 antag	S1P4 antagonist	NPY-Y1 PAM-ag	S1P4 antag conf	S1P1 antagonist
CCOc1ccc(-c2nc(C#N)c(NCc3ccc4c(c3)OCO4)o2)cc1	-6	-1	5	9	-12	-8	·	·
C/C(=N\NC(=O)COc1ccc(C)cc1C(C)C)c1ccc(-n2ccnc2)cc1	1	-1	1	-1	-10	-20	·	·
CC(C)(C)OC(=O)NCCC(=O)N/N=C/c1cccc2nccnc12	-21	1	·	·	6	1	·	·
CC(=O)OCC(CCn1cnc2cnc(N)nc21)COC(C)=O	14	2	0	·	1	13	·	·
CN(C)S(=O)(=O)N1CCCC(C(=O)c2ccc(-c3ccccc3)c(F)c2)C1 (configuration not stated)	6	0	10	·	5	-2	·	·
Cc1ccc(C2=Nc3ccccc3SC(c3cccc([N+](=O)[O-])c3)C2)cc1 (configuration not stated)	-2	1	·	·	45*	-25	12	6
O=C(NC(=O)c1ccc(Cl)cc1)Nc1ccc(-c2cnco2)cc1	-5	0	·	·	9	-28	·	·
Cc1nnc(N/N=C/c2c(Cl)cccc2Cl)n1N	1	0	-3	·	30*	1	7	-20
N=C1SCC(=O)N1c1ncc(Cc2ccccc2Cl)s1	-27	1	7	·	48*	-12	94*	98*
CCOc1cc(/C=C\[N+](=O)[O-])ccc1OCC(=O)Nc1ccccc1C	4	1	-4	2	58*	-18	118*	84*
c1csc(-c2nc3c4ccccc4c4ccccc4c3[nH]2)c1	11	0	-2	-3	-5	18	·	·
O=c1cc(O)c2c(=O)n(Cc3ccccc3)c3ccccc3c2o1	1	3	0	·	89*	18	-7	15
O=C1C(Cl)=C(Nc2ccc3cn[nH]c3c2)C(=O)c2ccccc21	4	1	·	·	62*	39	95*	91*
O=C(/C=C/c1c(F)cccc1Cl)c1ccc(O)cc1	10	-1	·	·	42*	20	62*	17
COc1ccccc1/C=C/C(=O)OCc1nc2ccccc2c(=O)[nH]1	-1	-1	4	·	-5	-23	·	·
CN(C)S(=O)(=O)c1ccc(N)c([N+](=O)[O-])c1	-7	3	·	·	-2	-7	·	·
c1cnc(Oc2ccc(-c3nnco3)cc2)cn1	-7	1	2	-4	37*	-2	4	27
CCC(NC(=O)Nc1nnc(C(F)(F)F)s1)(C(F)(F)F)C(F)(F)F	25	0	38*	25*	38*	-44	51*	7
N#Cc1ccc(/C=C/C(=O)c2cccnc2)cc1	0	1	2	·	44*	-1	53*	52*
